Source: PubChem BioAssay
Only some compounds are listed: those with a hit (about 3.5% of all), similar ones and a draw of the others.
MrgX1 antagonist = antagonists of human MrgX1 receptor; 1.3% of 310,000 active; MRGX1-HEK293 calcium flux, Fluo-4, BAM8-22 antagonism; active compounds read low; AID 588676; B-score at 10 µM; Q96LB2;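 active means calcium-response B-score plate-corrected more than 3 library SD below zero, starting fluorescence within 5 deviations, no agonist response on first addition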;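 further: peak minus trough fluorescence over baseline after final BAM8-22 challenge near maximal dose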
Target sequence (Q96LB2 whole entry, looked up): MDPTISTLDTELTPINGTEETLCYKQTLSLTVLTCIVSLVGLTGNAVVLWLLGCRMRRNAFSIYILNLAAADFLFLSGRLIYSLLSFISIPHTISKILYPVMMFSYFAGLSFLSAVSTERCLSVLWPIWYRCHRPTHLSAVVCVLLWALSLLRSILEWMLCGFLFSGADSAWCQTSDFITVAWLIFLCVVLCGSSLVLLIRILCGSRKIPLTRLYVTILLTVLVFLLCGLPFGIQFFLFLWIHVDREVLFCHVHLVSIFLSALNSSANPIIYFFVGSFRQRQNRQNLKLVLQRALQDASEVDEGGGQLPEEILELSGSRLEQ
MrgX1 PAM = allosterically activates human MrgX1 receptor signaling; MrgX1-HEK293, Fluo-4 calcium flux, FDSS; active compounds read high; B-score at 10 µM; 0.63% of 310,000 active; Q96LB2;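 active means plate-corrected calcium response at least 3 library SD above typical, normal starting fluorescence, not activating the receptor alone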;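 further: compound read alongside a low EC10 to EC30 dose of BAM8-22 agonist; peak minus trough fluorescence over baseline measured at the second addition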
MrgX1 agonist = human MrgX1 receptor agonism, primary screen; MrgX1-HEK293 cells, Fluo-4 calcium fluorescence, agonist mode; active compounds read high; B-score at 10 µM; 0.44% of 310,000 active; AID 588627; Q96LB2;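 active means calcium response B-score plate-corrected fluorescence ratio at least 3 library SD, with starting fluorescence B-score inside 5 SD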
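Test system: HEK293 cells stably expressing human MrgX1 receptor; amount: 15,000 cells per well; doses: compound delivered in addition one of three; times: overnight plating before 1 h dye loading; detection: Fluo-4 NW calcium-flux fluorescence, kinetic read; read-out basis: B-scored fluorescence response ratio; controls: positive and negative controls per plate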
RGS4 pot = RGS4 potentiation or activation; HEK293 M3R/inducible RGS4, carbachol calcium flux Fluo4; active compounds read low; B-score at 10 µM; 0.92% of 310,000 active; AID 463111;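 active means B-score of the integrated calcium signal more than 4 SD below the library mean, with starting fluorescence not abnormally high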;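 further: negative B-score means reduced calcium response which marks RGS4 activation or potentiation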
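Assay system: HEK293 FlpIn-TREx cells, stable M3R, doxycycline-inducible RGS4 / Probe or stimulus: carbachol, ECmax concentration / Times: overnight RGS4 induction, 30 min dye load 37 °C, 20 min compound RT / Signal: kinetic calcium fluorescence imaging with Fluo4-AM dye, 2 µM / Measure: Agonist-evoked peak-minus-minimum fluorescence over baseline, integrated ratio, B score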
RGS4 inh = human RGS4 inhibition. HEK293 M3R/RGS4 inducible, Fluo-4 calcium flux; active compounds read high; triggered by carbachol at its EC20. B-score at 10 µM. 0.45% of 310,000 active;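 active means B-score, a plate-corrected calcium signal, over three deviations above library mean, with baseline fluorescence within five deviations of library mean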;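 further: RGS4 expression induced by doxycycline in cells with stable M3 receptor; B-score is computed from the integrated fluorescence ratio over baseline after carbachol; higher B-score means a larger calcium signal and so more RGS4 inhibition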
RGS4 block valid = validation of RGS4 inhibitors; 65% of 1,700 active; calcium response, % at 10 µM; shares compounds with RGS4 inh; HEK293 M3R/RGS4, carbachol calcium Fluo-4 fluorescence; carbachol added at its EC20; 0 = buffer wells, 100 = carbachol control;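 active means duplicate-averaged calcium response above the buffer-only control mean plus 5 SD of those controls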;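 further: integrated fluorescence ratio F max minus min over baseline F0; higher response in RGS4-induced cells means RGS4 inhibition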
M3R Ca ctr = checks RGS4 inhibitor effects in non-induced HEK293 M3R cells; 20% of 1,900 active; shares compounds with RGS4 inh; activity (percent), % at 10 µM; AID 493000; carbachol calcium Fluo-4; submaximal (EC20) carbachol stimulus; buffer wells 0%, carbachol control wells 100%; call rule not given here;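 further: RGS4 induction absent so cells express M3R without RGS4; higher means more calcium signal and flags a non-specific hit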
M3R basal Ca ctr = second RGS4 inhibitor counter-screen in uninduced cells lacking carbachol | shares compounds with RGS4 inh | HEK293 M3R/RGS4 non-induced, Fluo-4 calcium, no carbachol; normalised: buffer wells 0%, carbachol wells 100% | calcium response (agonist-mode artifact), % at 10 µM | 22% of 1,900 active | AID 493001;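 active means duplicate-averaged calcium rise in uninduced cells above buffer wells' mean plus 5 SD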
An asterisk follows results filed as active; i = inactive; x = not tested or not shown.

SMILES | MrgX1 antagonist | MrgX1 PAM | MrgX1 agonist | RGS4 pot | RGS4 inh | RGS4 block valid | M3R Ca ctr | M3R basal Ca ctr
O=[N+]([O-])c1cc([N+](=O)[O-])c2oc(-c3ccccc3)c(Br)c2c1O | x | x | x | i | i | x | x | x
CCOc1cccc(-c2c(C(=O)N/N=C/c3ccco3)nnn2-c2nonc2N)c1 | i | i | i | i | i | i | i | i
COc1ccc2c(c1)-c1nc(NC(=O)c3ccco3)sc1CC2 | i | i | i | i | 17* | 48%* | 59%* | i
Cc1noc(NS(=O)(=O)c2ccc(N/C=C/C(=O)c3ccc(F)cc3)cc2)c1C | i | i | i | i | i | x | i | i
CCOC(=O)c1cc(-c2ccccc2C)n(CC2CC(c3cccc([N+](=O)[O-])c3)=NO2)n1 (configuration not stated) | i | i | i | x | x | x | x | x
CCOCCCNC(=O)C(c1ccc(OC)cc1)N(Cc1ccc2c(c1)OCO2)C(=O)c1ccccc1O (configuration not stated) | i | i | i | i | i | x | x | x
O=C(NN=C1CCCC1)c1[nH]c2ccc(Br)cc2c1-c1ccccc1 | i | i | i | i | 13* | 16%* | i | i
Cc1ccc(-c2nc(NCc3cccnc3)c3ccccc3n2)cc1 | i | i | i | i | i | i | i | i
CCCCC(NC(=O)COc1cc2c(c3oc(=O)cc(C)c13)CCC(C)(C)O2)C(=O)O (configuration not stated) | i | i | i | i | 5.7* | i | i | i
O=C(O)C(c1ccccc1)N1C(=O)/C(=C/c2cccs2)SC1=S (configuration not stated) | i | i | i | i | i | x | x | x
COc1ccccc1CN(Cc1cc2cc3c(cc2[nH]c1=O)OCCO3)Cc1nnnn1Cc1ccco1 | i | i | i | i | 19* | 7.5%* | i | 12%*
Cc1c(NC(=S)N/N=C/c2ccc(Br)cc2)c(=O)n(-c2ccccc2)n1C | i | i | i | i | i | x | x | x
O=C(c1ccc2[nH]c(=O)c(=O)[nH]c2c1)N1CCc2ccccc21 | i | i | i | i | i | x | x | x
Cc1ccc(C(=O)/C=C/C(=O)c2ccc(C)cc2)cc1 | i | i | i | i | i | x | i | i
CN(C)N1C(N)=C(C#N)C(c2cccs2)C2=C1CC(C)(C)CC2=O (configuration not stated) | i | i | i | i | i | x | x | x
CCOC(=O)COc1ccc(/C=C2\NC(=S)N(CC)C2=O)cc1 | i | i | i | i | i | x | x | x
COc1ccc(OC)c(/C=C/c2[nH]c(=O)[nH]c(=O)c2[N+](=O)[O-])c1 | x | x | x | i | 10* | 34%* | i | i
CCCc1ccc(-c2cc(NC(=O)CSc3nnc(N)s3)n(-c3ccccc3)n2)cc1 | i | i | i | i | 8.8* | 20%* | i | i
COCc1nnc(NC(=O)CCc2ccc(OC)cc2)s1 | i | i | i | i | 5* | 30%* | i | i
CCc1ccc(/C=C2\SC(=S)N(CCCC(=O)Nc3ccccc3C(=O)O)C2=O)cc1 | i | i | i | i | i | x | x | x
CC(=O)c1c(C)[nH]c(C(=O)/C(C#N)=C/c2cccc(C)c2)c1C | i | i | i | i | i | x | x | x
Cc1cccn2c(=O)c(C=NCCO)c(Nc3ccc(Cl)cc3)nc12 | i | i | i | i | 7.5* | 12%* | i | i
COCCN(C(=O)c1snc(C(N)=O)c1N)C(C(=O)NC1CCCCC1)c1ccc(N(C)C)cc1 (configuration not stated) | i | i | i | i | i | x | x | x
CCc1cccc2c(C(=O)CN3C(=O)NC(C)(c4cccc5ccccc45)C3=O)c[nH]c12 (configuration not stated) | i | i | i | i | 11* | i | i | i
